In ChEMBL document CHEMBL1759890, “3,5-Disubstituted-indole-7-carboxamides: the discovery of a novel series of potent, selective inhibitors of IKK-β” (Bioorg Med Chem Lett, 2011):

How the values were obtained:
[1] = molecular target: T1, Inhibitor of nuclear factor kappa-B kinase subunit alpha (Homo sapiens, UniProt O15111); test: Inhibition of IKK-alpha
T1 sequence (O15111 whole entry): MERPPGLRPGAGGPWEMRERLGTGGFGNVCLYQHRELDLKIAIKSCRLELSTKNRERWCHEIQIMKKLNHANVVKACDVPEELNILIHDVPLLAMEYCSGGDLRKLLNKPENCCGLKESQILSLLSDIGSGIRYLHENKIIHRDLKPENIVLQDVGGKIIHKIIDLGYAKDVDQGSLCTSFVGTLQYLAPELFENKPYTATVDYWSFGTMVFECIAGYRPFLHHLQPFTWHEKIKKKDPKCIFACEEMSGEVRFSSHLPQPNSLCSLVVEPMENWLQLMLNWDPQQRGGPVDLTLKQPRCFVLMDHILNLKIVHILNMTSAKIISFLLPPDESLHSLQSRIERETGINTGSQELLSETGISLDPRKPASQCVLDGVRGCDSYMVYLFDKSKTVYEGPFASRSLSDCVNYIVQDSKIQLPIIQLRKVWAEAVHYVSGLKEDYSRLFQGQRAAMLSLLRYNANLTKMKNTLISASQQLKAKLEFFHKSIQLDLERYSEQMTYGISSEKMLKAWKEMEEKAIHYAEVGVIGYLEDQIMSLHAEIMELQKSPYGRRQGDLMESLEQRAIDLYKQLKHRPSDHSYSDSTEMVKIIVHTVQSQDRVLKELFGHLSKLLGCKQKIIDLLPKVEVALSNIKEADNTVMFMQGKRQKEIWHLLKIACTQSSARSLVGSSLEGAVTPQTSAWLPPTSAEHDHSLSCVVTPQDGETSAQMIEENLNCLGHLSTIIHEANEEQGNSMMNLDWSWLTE
Method in brief: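 Done the same way as the IKK-β TR-FRET assay but with 6-His-tagged full-length IKK-α. Buffer is 50 mM HEPES, 10 mM MgCl₂, 1 mM CHAPS pH 7.4, 1 mM DTT, 0.01% w/v BSA. GST-IκBα substrate 25 nM final, ATP 1 μM final, DMSO below 5% final. Error about ±0.3 log units.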

[2] = molecular target: T2, Inhibitor of nuclear factor kappa-B kinase subunit beta (Homo sapiens, UniProt O14920); test: Inhibition of IKK-beta in human A549 cells assessed as TNF-alpha-induced Nuclear factor-kappa-B nuclear translocation
T2 sequence (O14920 whole entry): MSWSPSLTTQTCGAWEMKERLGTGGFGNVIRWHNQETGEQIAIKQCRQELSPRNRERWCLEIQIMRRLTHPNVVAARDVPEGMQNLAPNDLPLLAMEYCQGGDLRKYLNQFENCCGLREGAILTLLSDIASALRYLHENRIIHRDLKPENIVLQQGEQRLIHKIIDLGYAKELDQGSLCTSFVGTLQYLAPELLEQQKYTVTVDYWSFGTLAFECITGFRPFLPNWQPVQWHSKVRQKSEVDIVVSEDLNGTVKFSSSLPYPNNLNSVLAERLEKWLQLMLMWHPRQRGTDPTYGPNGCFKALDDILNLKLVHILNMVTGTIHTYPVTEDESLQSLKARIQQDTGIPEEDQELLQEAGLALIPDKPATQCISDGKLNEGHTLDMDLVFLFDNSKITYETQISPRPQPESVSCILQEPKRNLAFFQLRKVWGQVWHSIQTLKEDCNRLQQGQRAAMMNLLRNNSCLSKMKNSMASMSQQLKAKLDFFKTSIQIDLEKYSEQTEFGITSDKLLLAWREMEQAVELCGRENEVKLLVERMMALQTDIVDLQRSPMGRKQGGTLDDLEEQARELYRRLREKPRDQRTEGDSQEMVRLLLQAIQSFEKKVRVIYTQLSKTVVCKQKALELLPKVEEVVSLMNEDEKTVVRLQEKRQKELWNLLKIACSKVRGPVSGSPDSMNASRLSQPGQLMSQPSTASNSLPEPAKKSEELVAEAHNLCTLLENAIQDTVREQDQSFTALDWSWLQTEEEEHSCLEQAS

[3] = molecular target: Casein kinase I isoform epsilon (Homo sapiens, UniProt P49674); test: Binding affinity to CSNK1eplison assessed as dissociation constant
Chain of Casein kinase I isoform epsilon (P49674 whole entry, canonical isoform): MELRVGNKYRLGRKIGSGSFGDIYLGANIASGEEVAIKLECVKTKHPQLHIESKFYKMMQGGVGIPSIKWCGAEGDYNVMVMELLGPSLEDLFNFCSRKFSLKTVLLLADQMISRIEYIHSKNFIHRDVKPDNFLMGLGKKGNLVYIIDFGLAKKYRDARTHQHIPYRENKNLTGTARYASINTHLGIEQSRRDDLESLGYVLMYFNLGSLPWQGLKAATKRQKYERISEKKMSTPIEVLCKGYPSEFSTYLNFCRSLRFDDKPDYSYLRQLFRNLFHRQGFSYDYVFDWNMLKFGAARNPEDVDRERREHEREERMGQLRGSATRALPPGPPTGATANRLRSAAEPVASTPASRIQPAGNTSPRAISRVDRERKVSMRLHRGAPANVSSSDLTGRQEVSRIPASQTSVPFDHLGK

[4] = molecular target: T3, Aurora kinase A (Homo sapiens, UniProt O14965); test: Inhibition of Aurora A kinase
T3 sequence (O14965 whole entry): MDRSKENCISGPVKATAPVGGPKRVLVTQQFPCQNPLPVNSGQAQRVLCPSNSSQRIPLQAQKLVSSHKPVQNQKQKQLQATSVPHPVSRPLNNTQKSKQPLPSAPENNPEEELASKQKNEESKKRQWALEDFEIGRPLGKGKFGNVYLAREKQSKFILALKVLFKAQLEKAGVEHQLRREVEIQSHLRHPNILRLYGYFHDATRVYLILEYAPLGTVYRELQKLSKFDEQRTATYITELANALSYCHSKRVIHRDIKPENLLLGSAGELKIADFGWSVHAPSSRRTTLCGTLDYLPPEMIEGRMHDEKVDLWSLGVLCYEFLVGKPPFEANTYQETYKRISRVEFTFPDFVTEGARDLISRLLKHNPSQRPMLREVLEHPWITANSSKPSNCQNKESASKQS

[5] = system: PBMC; test: Antiinflammatory activity in human PBMC assessed as inhibition of LPS-induced TNF-alpha production; type: functional, cell-based
Method in brief: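 Human peripheral blood mononuclear cells stimulated with LPS. Read-out is inhibition of TNF-α production, reported as pIC50.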

[6] = molecular target: T4, Inhibitor of nuclear factor kappa-B kinase subunit epsilon (Homo sapiens, UniProt Q14164); test: Inhibition of IKK-epsilon
T4 sequence (Q14164 whole entry): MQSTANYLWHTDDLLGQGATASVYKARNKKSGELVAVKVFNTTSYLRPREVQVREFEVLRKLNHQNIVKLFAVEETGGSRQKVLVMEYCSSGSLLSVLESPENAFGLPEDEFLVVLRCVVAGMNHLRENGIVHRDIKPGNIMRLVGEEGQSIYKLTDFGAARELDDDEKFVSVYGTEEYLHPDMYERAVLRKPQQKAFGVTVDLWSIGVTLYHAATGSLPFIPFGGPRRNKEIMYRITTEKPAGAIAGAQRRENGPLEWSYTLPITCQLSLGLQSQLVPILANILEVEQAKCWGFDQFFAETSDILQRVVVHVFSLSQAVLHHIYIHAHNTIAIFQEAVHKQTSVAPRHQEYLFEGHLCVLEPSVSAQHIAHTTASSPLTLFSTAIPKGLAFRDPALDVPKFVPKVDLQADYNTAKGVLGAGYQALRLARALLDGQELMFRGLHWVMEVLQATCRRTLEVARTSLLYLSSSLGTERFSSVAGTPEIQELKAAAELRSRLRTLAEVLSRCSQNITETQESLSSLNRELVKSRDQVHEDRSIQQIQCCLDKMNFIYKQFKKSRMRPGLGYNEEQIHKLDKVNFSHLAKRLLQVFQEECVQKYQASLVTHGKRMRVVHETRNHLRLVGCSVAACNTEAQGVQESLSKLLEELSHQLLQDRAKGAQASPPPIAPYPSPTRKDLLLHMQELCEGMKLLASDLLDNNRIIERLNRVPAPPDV

[7] = molecular target: Tyrosine-protein kinase BTK (Homo sapiens, UniProt Q06187); test: Inhibition of BTK
Chain of Tyrosine-protein kinase BTK (Q06187 whole entry): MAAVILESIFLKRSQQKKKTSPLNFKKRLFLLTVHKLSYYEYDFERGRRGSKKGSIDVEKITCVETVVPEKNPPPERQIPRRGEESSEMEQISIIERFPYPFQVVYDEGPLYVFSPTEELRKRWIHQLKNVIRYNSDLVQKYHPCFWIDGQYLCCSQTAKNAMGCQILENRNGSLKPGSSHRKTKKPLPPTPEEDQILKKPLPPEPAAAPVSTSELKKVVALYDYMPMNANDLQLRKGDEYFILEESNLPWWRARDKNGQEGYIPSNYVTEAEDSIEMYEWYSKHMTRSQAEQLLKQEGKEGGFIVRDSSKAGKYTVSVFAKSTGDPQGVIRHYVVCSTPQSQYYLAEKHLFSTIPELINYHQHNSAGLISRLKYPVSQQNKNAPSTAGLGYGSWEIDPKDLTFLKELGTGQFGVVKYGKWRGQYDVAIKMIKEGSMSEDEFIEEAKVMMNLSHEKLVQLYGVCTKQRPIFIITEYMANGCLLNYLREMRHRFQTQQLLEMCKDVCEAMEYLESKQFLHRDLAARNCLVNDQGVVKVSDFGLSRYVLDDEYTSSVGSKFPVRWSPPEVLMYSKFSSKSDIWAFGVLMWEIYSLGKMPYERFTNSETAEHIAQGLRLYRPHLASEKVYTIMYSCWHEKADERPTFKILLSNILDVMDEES

CCCS(=O)(=O)N1CCC(c2c[nH]c3c(C(N)=O)cc(-c4ccccc4)cc23)CC1 showed an IC50 [1] of 2000 nM, an IC50 [2] of 158 nM and a Kd [3] of 1580 nM. The IC50 [4] was 1260 nM, the IC50 [5] was 631 nM and the IC50 [6] was > 3160 nM. It also gave an IC50 [7] of 1580 nM.
